Laboratory results reported in PubChem BioAssay.
The source made the active and inactive calls.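 How the source made its calls, unless noted: active means viability at or below 10% of carrier control in both of two separate runs; inconclusive means viability at or below 10% in only one of the two runs; inactive means the rest.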

Key:
[1] = reduced viability of SK-BR-3 breast cancer cells – cell-based, 24 h, human, pilot screen (AID 572); conditions: SK-BR-3 viability, CellTiter-Glo luminescence, at 10 µM, stronger effect = lower value;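 further: compound exposure lasted between 18 and 24 h rather than exactly 24 h; 100% = carrier-treated control wells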
[2] = HUVEC growth inhibition – cell-based, human, primary screen (AID 575;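 active means viability at or below 30% in both replicate assays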;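 further: 100% = median of untreated cell wells with 0.1% DMSO on each plate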); conditions: HUVEC proliferation, CellTiter-Glo luminescence, 72 h; at 10 µM; stronger effect = lower value
Outline: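 System: primary human umbilical vein endothelial cells; Quantity: 1250 endothelial cells in each well; Buffer or medium: supplemented EBM, 2% fetal bovine serum; Doses: one dose, 10 µM final, 0.1% DMSO; Incubation: 72 h compound incubation; Technique: ATP-based CellTiter-Glo luminescent read; Evaluation: percent of median DMSO-control luminescence; Controls: vehicle and MePR control wells.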

[3] = H69AR cell proliferation blockers – human, duplicate replicates, primary screen (AID 580;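 active means viability at or under a set limit in both replicates, limit being median viability minus 3 SD, cut at about 48% in these data, passing the limit was not always enough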;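 further: 100% = mean luminescence of untreated wells and 0% = no signal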); conditions: H69AR lung tumor cells viability, ATP luminescence, 72 h; at 10 µM; stronger effect = lower value
[4] = MRP1 drug-resistance reversers in H69AR cells – cell-based, doxorubicin co-treatment, pilot screen (AID 601;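 active means viability loss from added drug above about 55%, and viability with drug at most 40%, in both replicates, limit read from the data, passing the limit was not always enough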); conditions: CellTiter-Glo, 72 h, at 10 µM; for differential viability (reversal): stronger effect = higher value
[5] = yeast transport mutant growth inhibition pilot in 384-well plates, post-Golgi transport modulator project (AID 636; in the data active means inhibition above about 31%); conditions: absorbance 615 nm, about 18 h, stronger effect = higher value
[6] = growth suppression of yeast trafficking mutant, preliminary HTS, modulators of trafficking downstream of Golgi apparatus project, 1536-format plate, OD 615 nm (AID 637; in the data active means inhibition above about 30%); conditions: yeast transport mutant growth, absorbance 615 nm, 18 h; stronger effect = higher value
[7] = H69AR cells + 2 uM doxorubicin, measured here: viability with 2 uM doxorubicin, stronger effect = lower value
[8] = H69AR cells, compound alone cytotoxicity

Row | SMILES | viability [1] | viability [2] | viability [3] | differential viability (reversal) ([4]; H69AR cells + 2 uM doxorubicin) | viability [4, 7] [%] | viability [4, 8] [%] | inhibition [5] | inhibition [6]
1 | [O-][n+]1onc2c1CCc1nnc(-c3ccccc3)cc1-2 | 93.5% (inactive) | 113% (inactive) | 76.2% (inactive) | 43.7% (inactive) | 32.6 | 76.2 | -1.18% (inactive) | 8.03% (inactive)
2 | CC(C)OC(=O)C(C)(C)Oc1ccc(C(=O)c2ccc(Cl)cc2)cc1 | 88% (inactive) | 90.1% (inactive) | 103% (inactive) | 8.95% (inactive) | 94.5 | 103 | 0.78% (inactive) | -7.67% (inactive)
3 | CC(C)n1nc(C(=O)Nc2nc3ccc(S(C)(=O)=O)cc3s2)c2ccccc2c1=O | 87% (inactive) | 86.1% (inactive) | 67.8% (inactive) | -4.21% (inactive) | 72 | 67.8 | -4.86% (inactive) | 2.73% (inactive)
4 | Cc1cc(=O)n2nc(N3CCC(C(=O)N4CCN(Cc5ccccc5)CC4)CC3)sc2n1 | 97% (inactive) | 108% (inactive) | 91.1% (inactive) | 7.01% (inactive) | 84.1 | 91.1 | -3.24% (inactive) | -1.27% (inactive)
5 | Cc1nnc(SCC(=O)NCc2ccc3c(c2)OCO3)s1 | 87% (inactive) | 103% (inactive) | 101% (inactive) | -12.3% (inactive) | 113 | 101 | -2.33% (inactive) | 5.82% (inactive)
6 | c1coc(CN(Cc2cccs2)Cc2nnnn2C2CCCCC2)c1 | 74% (inactive) | 83.2% (inactive) | 75.7% (inactive) | -4.73% (inactive) | 80.4 | 75.7 | -3.84% (inactive) | 0% (inactive)
7 | COC(=O)CNc1nc(C2CC2)nc2c1nnn2Cc1ccccc1Cl | 89% (inactive) | 84.9% (inactive) | 94.7% (inactive) | -2.29% (inactive) | 97 | 94.7 | -9.04% (inactive) | 1.13% (inactive)
8 | O=C(CCn1cccc1)N1CCc2ccccc21 | 104% (inactive) | 83% (inactive) | 101% (inactive) | 13.3% (inactive) | 87.6 | 101 | -2.08% (inactive) | 2.13% (inactive)
9 | CC(=O)C1=C(NC(=O)c2ccccc2F)C[C@@H]2[C@H]1C2(C)C | 90% (inactive) | 99.2% (inactive) | 91.3% (inactive) | 1.76% (inactive) | 89.5 | 91.3 | -10.7% (inactive) | -3.55% (inactive)
10 | COc1ccccc1C(=O)NCC(=O)Nc1ccccc1 | 104% (inactive) | 98.2% (inactive) | 98.5% (inactive) | -1.45% (inactive) | 100 | 98.5 | -8.08% (inactive) | 2.91% (inactive)
11 | Brc1c(NC2=NCCN2)ccc2nccnc12 | 105% (inactive) | 106% (inactive) | 95% (inactive) | -7.09% (inactive) | 102 | 95 | -0.39% (inactive) | 15.3% (inactive)
12 | CCC(=O)N(Cc1ccco1)c1nc(-c2cc(OC)ccc2OC)cs1 | 105% (inactive) | 42.8% (inactive) | 69.3% (inactive) | -0.87% (inactive) | 70.2 | 69.3 | -2% (inactive) | -2.91% (inactive)
13 | Cc1ccc2nc(NC(=O)C3CCCN(S(=O)(=O)c4cccc5nonc45)C3)sc2c1 (configuration not stated) | 97.5% (inactive) | 71.6% (inactive) | 76% (inactive) | -14.8% (inactive) | 90.8 | 76 | -4.34% (inactive) | 1.17% (inactive)
14 | Cn1nc(-c2ccc(N3CCCCC3)c(NC(=O)c3ccco3)c2)c2ccccc2c1=O | 107% (inactive) | 56.2% (inactive) | 32.3% (active) | 11.6% (inactive) | 20.8 | 32.3 | 1.6% (inactive) | 4.35% (inactive)
15 | CC(C)(C)NS(=O)(=O)c1ccc(CCC(=O)O)cc1 | 100% (inactive) | 105% (inactive) | 94.8% (inactive) | -5.2% (inactive) | 100 | 94.8 | -3.42% (inactive) | -1.45% (inactive)
16 | c1ccc(-c2cnc(CSc3ncnc4sccc34)o2)cc1 | 94% (inactive) | 90.7% (inactive) | 96.9% (inactive) | 14.7% (inactive) | 82.2 | 96.9 | -5.68% (inactive) | -5.82% (inactive)
17 | FC(F)Oc1cccc2cccnc12 | 89% (inactive) | 111% (inactive) | 94% (inactive) | 9.04% (inactive) | 84.9 | 94 | -3.33% (inactive) | -0.55% (inactive)
18 | COc1ccc(Cn2c(N)c(C#N)c3nc4ccccc4nc32)cc1OC | 95% (inactive) | 100% (inactive) | 99.5% (inactive) | 12.6% (inactive) | 86.9 | 99.5 | -6.58% (inactive) | 0.48% (inactive)
19 | CCOC(=O)c1c(NC(=O)OC)sc2c1CCC2 | 129% (inactive) | 89.7% (inactive) | 87.1% (inactive) | -0.775% (inactive) | 87.9 | 87.1 | 0.65% (inactive) | -4.75% (inactive)
20 | O=C(COC(=O)c1cnccn1)Nc1ccc2c(c1)OCO2 | 130% (inactive) | 82% (inactive) | 91.6% (inactive) | 2.88% (inactive) | 88.7 | 91.6 | 0.65% (inactive) | 2.46% (inactive)
21 | COc1ccc2cc(C#N)c(N3CCN(Cc4nnnn4CCC(C)C)CC3)nc2c1 | 89% (inactive) | 64.5% (inactive) | 79.4% (inactive) | 8.18% (inactive) | 71.2 | 79.4 | -2.93% (inactive) | 2.73% (inactive)
22 | O=C(Nc1ccc(N2CCOCC2)cc1)Nc1ccc2nc(-c3ccco3)c(-c3ccco3)nc2c1 | 71.5% (inactive) | 16.6% (active) | 13.5% (active) | -8.11% (inactive) | 21.6 | 13.5 | -7.73% (inactive) | -1.45% (inactive)
23 | CCOC(=O)N1CCC(N(C(=O)Nc2cccc(OC)c2)C(C)CC)CC1 (configuration not stated) | 129% (inactive) | 120% (inactive) | 96.9% (inactive) | 1.43% (inactive) | 95.5 | 96.9 | -2.21% (inactive) | 3.11% (inactive)
24 | Cc1cnc(C(=O)Nc2ccccc2-n2cccc2)cn1 | 94% (inactive) | 105% (inactive) | 92.4% (inactive) | 3.75% (inactive) | 88.6 | 92.4 | -7.6% (inactive) | -2.73% (inactive)
